High-throughput results (PubChem BioAssay)
Sampled rows, rich in hits. Any-hit rate of the full collection: about 1.7%.
ZTA DNA inh: ZTA (EBV) inhibition in EBNA-1 counter-screen | 320,000 compounds, 0.15% hits | inhibition, % at 11 µM | ZTA-DNA binding, fluorescence polarization; in the data active = inhibition above about 33%
Target sequence (P03206 whole entry, looked up): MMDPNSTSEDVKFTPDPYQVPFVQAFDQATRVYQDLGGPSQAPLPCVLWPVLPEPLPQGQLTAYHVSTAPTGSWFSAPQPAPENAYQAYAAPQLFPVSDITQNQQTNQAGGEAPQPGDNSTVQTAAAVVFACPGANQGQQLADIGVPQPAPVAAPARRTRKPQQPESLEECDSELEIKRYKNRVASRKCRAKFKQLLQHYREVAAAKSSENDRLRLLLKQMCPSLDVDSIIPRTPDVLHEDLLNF
EBNA-1 inhibitor: blocks EBNA-1 binding to DNA; EBNA-1 DNA binding, fluorescence polarization; inhibition, % at 14.8 µM; 300,000 compounds, 0.34% hits; in the data active = inhibition above about 28%
HCV core dimer: blocks dimerization of HCV core protein; TR-FRET GST/Flag-core106 dimerization, 1536-well; inhibition, % at 5 µM; 300,000 compounds, 0.33% hits;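 active = inhibition above the mean of all tested compounds plus 3 SD, set per screening campaign, cut at about 45% in these data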
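Assay system: GST-tagged and Flag-tagged HCV core protein residues 1-106 / Times: compound-protein-antibody incubation 4 h at 22.5 °C / Signal: time-resolved FRET, ex 340 nm, em 617 and 671 nm / Evaluation: % inhibition based on acceptor/donor emission ratio / Benchmarks: wells lacking GST-core106 and wells with excess unlabelled core106 / Repeats: singlicate, one well per compound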
NS3 helicase inh: inhibitors of Hepatitis C virus NS3 helicase. NS3 helicase DNA unwinding, Cy5 molecular beacon fluorescence. inhibition, % at 10.9 µM. 290,000 compounds, 0.56% hits;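 active = inhibition above the mean of all tested compounds plus 3 SD, set per campaign, cut at about 35% in these data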;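 note: 0% = DMSO wells and 100% = thioflavine S control wells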
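Compound dosing – single dose, 10.9 µM nominal final, DMSO 0.8% final · System – NS3 helicase fragment of HCV · Buffer or medium – MOPS pH 6.5, MgCl2, DTT, Tween20, BSA · Signal – Cy5 beacon fluorescence read at start and 1 h · Also added – annealed dual-labelled DNA beacon duplex, ATP-started · Schedule – 1 h at 25 °C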
EBV gp42 block: blocks Epstein-Barr virus glycoprotein 42 binding; Fluorescence polarization binding assay, mP read-out; inhibition, % (tested at 21.74 µM); 220,000 compounds, 0.42% hits; AID 1085; in the data active = inhibition above about 50%
MEX-5 binding: C. elegans MEX-5 TCR-2 RNA binding activity. Q9XUB2. MEX-5/FITC-TCR2 RNA binding, fluorescence polarization; stronger effect = lower value. activity score (negative = inhibition of binding), % at 10 µM. 300,000 compounds, 0.38% hits. AID 1832;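 active = inhibition past about -25% in most replicates, and total fluorescence under double the plate's negative control median, limit read from the data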;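 note: 0% = DMSO and -100% = 5 µM competing unlabeled TCR2 RNA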
Target sequence (Q9XUB2 whole entry, looked up): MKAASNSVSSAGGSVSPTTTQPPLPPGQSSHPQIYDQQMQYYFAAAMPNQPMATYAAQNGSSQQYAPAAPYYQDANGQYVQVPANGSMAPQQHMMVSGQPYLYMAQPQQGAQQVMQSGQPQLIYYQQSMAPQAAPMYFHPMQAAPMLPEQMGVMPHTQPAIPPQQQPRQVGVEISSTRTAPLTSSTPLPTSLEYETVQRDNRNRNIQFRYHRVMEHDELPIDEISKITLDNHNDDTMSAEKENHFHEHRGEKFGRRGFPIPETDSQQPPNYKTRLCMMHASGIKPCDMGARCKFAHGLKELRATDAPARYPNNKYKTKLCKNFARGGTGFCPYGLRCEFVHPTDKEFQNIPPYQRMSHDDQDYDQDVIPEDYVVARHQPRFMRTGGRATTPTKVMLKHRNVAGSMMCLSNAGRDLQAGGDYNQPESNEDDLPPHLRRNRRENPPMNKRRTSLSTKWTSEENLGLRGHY
NS3 hel confirm: HCV NS3 helicase inhibition, confirmation assay | 1,600 compounds, 31% hits | AID 1943 | NS3 helicase DNA unwinding, Cy5 molecular beacon fluorescence | inhibition, % at 10.9 µM | shares compounds with NS3 helicase inh;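 active = inhibition above the mean of all tested compounds plus 3 SD, cutoff set per campaign, cut at about 36% in these data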
FID counter trip: intercalator displacement, NS3 helicase counter-screen; shares compounds with NS3 helicase inh; DNA fluorescent intercalator displacement, fluorescence; inhibition, % at 7.9 µM; 1,600 compounds, 4% hits; in the data active = inhibition above about 37%;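 note: 0% = vehicle and 100% = reference compound; higher means more displacement of ethidium bromide from the DNA hairpin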
Starred values were filed as active, the others as inactive; nt = no result shown.

SMILES	ZTA DNA inh	EBNA-1 inhibitor	HCV core dimer	NS3 helicase inh	EBV gp42 block	MEX-5 binding	NS3 hel confirm	FID counter trip
CCOC(=O)/C(C(C)=O)=C1\OC(=O)c2ccccc21	6.8	-10.5	-3.2	44.4*	-28.8	-1.9	-7.4	6.6
O=C(O)Cc1ccc(N=Nc2c(O)c(C(=O)O)cc3ccccc23)cc1	-16.5	0.2	-8.5	42.1*	-2.1	-1.9	64.3*	-6.9
Cc1ccc(C(=O)/C=C/c2ccc(-c3ccccc3[N+](=O)[O-])o2)cc1	13.5	1.9	6.0	36.9*	-0.5	-2.4	38.8*	17.0
O=C(NCCCc1ccc(F)cc1)C1CCC(=O)N(CCN2CCOCC2)C1 (stereo unspecified)	7.4	6.3	11.1	-0.2	nt	2.2	nt	nt
COc1ccc(C(=O)Oc2ccc(/C=N/Nc3ccc(Cl)c(C(=O)O)c3)cc2OC)cc1	10.6	9.0	23.2	-17.9	nt	-1.2	nt	nt
COc1cccc(/C=C2/C(=O)NN(c3ccc(F)cc3)C2=O)c1	nt	nt	nt	48.0*	nt	-2.2	15.8	13.6
CC(=O)Nc1ccc(-c2nc3cc(Cl)ccc3o2)cc1	6.8	3.1	-4.0	-3.3	nt	-3.4	nt	nt
COC(=O)c1ccc(N2NC(=O)/C(=C/c3ccc(OC)c(OC)c3)C2=O)cc1	9.8	2.7	7.3	39.8*	nt	-1.5	-16.3	-7.1
Cn1c2ccccc2c2cc(/C=N/NC(=O)c3cc(O)cc(O)c3)ccc21	4.7	1.6	15.1	23.2	nt	3.4	nt	nt
CC(C)CNC(=O)COC(=O)c1c2c(nc3ccccc13)/C(=C/c1cccs1)CC2	-5.7	2.8	13.2	74.4*	8.3	-3.0	-8.3	-8.5
COc1ccc(S(=O)(=O)/N=C2/NC(=O)/C(=C\c3ccco3)S2)cc1	-10.5	-5.1	-7.7	37.4*	11.0	-16.4	60.5*	6.3
COc1cc(NC(=O)Nn2cnnc2)cc(OC)c1OC	-1.8	-0.6	-7.3	2.3	nt	-2.1	nt	nt
COc1cc(NS(=O)(=O)c2ccc(NC(=S)NC(=O)c3ccc(F)cc3)cc2)nc(OC)n1	9.4	-16.1	-11.7	40.3*	nt	-0.8	27.4	-13.1
COc1ccc(C)cc1NCc1cc(=O)oc2cc(-c3ccccc3)c(O)cc12	-37.1	-0.3	12.6	49.3*	1.3	3.7	-0.1	9.6
COc1cc(C)c(CN2CCN(CC(=O)Nc3ccccc3C(=O)NC3CC3)CC2)cc1OC	-13.1	nt	nt	nt	nt	nt	nt	nt
CC[C@@H](C)[C@H](NC(=O)Cc1c(C)c2cc3c(C)coc3c(C)c2oc1=O)C(=O)O	0.5	9.0	1.7	16.6	nt	1.2	nt	nt
COc1ccc(-c2csc(NC(=O)c3ccccc3Br)c2C(=O)O)cc1	3.7	9.2	15.2	40.6*	nt	0.1	59.4*	-17.6
COc1cc(C(=O)N2CCN(c3ccccc3Cl)CC2)ccc1OCC(=O)N1CCOCC1	-15.6	nt	nt	nt	nt	nt	nt	nt
O=C(O)CN=CC1=C(O)CC(c2ccccc2)CC1=O (stereo unspecified)	-15.2	-10.4	-13.1	8.1	nt	0.5	nt	nt
Nc1nc(-c2cc(O)ccc2[N+](=O)[O-])cc(-c2ccccc2)c1[N+](=O)[O-]	nt	nt	nt	96.2*	nt	-16.1	19.2	45.3*
COc1cc(CNCCc2ccccc2)cc(Cl)c1OCc1ccccc1	-5.6	0.6	-4.2	-46.8	9.8	nt	nt	nt
COC(=O)COc1c(/C=C\c2nc(O)c([N+](=O)[O-])c(=O)[nH]2)cccc1OC	13.2	1.7	16.3	5.2	nt	1.0	nt	nt
O=C(O)CCCCCCCCCCCc1ccccc1	6.9	-3.2	-5.9	38.1*	-10.2	-2.7	70.2*	-37.1
O=C(N/N=C1/CC2CCC1C2)c1cc2ccccc2cc1O (stereo unspecified)	6.2	1.2	3.0	49.1*	nt	1.6	1.1	-7.8
O=c1[nH][nH]c2c(N=Cc3ccccc3O)ccc(F)c12	nt	nt	nt	52.7*	11.8	nt	17.8	23.5
SMILES	ZTA DNA inh	EBNA-1 inhibitor	HCV core dimer	NS3 helicase inh	EBV gp42 block	MEX-5 binding	NS3 hel confirm	FID counter trip
O=C1C=CC(O)(c2cc(=O)c3c(O)cc(O)cc3o2)C=C1	26.7	8.0	18.2	8.5	-8.6	3.0	nt	nt
Cc1ccccc1CCNC(=O)c1ccc(Cl)c(S(=O)(=O)N2CC(C)OC(C)C2)c1 (stereo unspecified)	-2.9	nt	nt	nt	nt	nt	nt	nt
COc1cccc(C2c3[nH]c4ccccc4c3C[C@H]3C(=O)N(CCCOC(C)C)CC(=O)N23)c1 (stereo partly specified)	-26.4	-0.3	-0.2	84.6*	nt	-2.0	-8.6	-28.2
CCC(c1c(C)n(C)n(-c2ccccc2)c1=O)c1c(C)n(C)n(-c2ccccc2)c1=O	11.5	-1.8	-3.1	38.6*	-14.8	1.0	-13.4	-2.5
CCOC(=O)Cc1csc(NC(=O)c2sc3nc4c(C)cc(C)cc4cc3c2N)n1	0.5	10.1	-3.4	37.8*	3.3	-4.0	-11.3	-25.3
Cc1ccc(CN2[C@@H](c3ccccc3)COCCS2(=O)=O)cc1	-17.5	0.2	-0.9	9.2	nt	1.5	nt	nt
Nc1ccc(-c2cnc[nH]2)cc1[N+](=O)[O-]	4.7	-6.4	-8.0	-11.7	-3.0	-9.0	nt	nt
Cc1ccc(NC(=O)c2ccccc2)cc1	-7.1	5.8	1.5	5.3	-7.0	-0.2	nt	nt
Cn1c(=O)c2c(ncn2Cc2ccccc2)n(C)c1=O	12.9	7.4	3.3	-2.4	-10.5	-0.1	nt	nt
COc1ccc2cc(C(=O)NCc3ccccc3CN3CCCC3)ccc2c1	-12.7	nt	nt	nt	nt	nt	nt	nt
O=C(Cc1ccc([N+](=O)[O-])cc1)N/N=C/c1ccccc1F	7.3	12.8	3.9	-4.0	nt	0.6	nt	nt
Cc1ccc2cc(C3CC(c4ccco4)=NN3C(=O)CCCC(=O)O)c(Cl)nc2c1 (stereo unspecified)	-5.6	3.9	3.7	51.0*	-12.5	3.2	-29.5	-38.1
Cc1cc(C)cc(NCc2cc(=O)oc3cc(-c4ccccc4)c(O)cc23)c1	6.7	2.6	10.2	0.1	-12.4	0.6	nt	nt
COc1cc2cc[n+](Cc3ccc([N+](=O)[O-])cc3)cc2cc1OC	2.3	5.6	-2.0	-14.2	nt	-0.9	nt	nt
COc1ccc2c(c1)O/C(=C\c1ccco1)C2=O	-6.9	-4.9	-4.4	44.4*	-20.9	-5.0	-1.3	24.1
COc1cc(/C=N/Nc2ccc(Cl)c(C(=O)O)c2)ccc1OC(=O)c1ccco1	-7.4	-6.5	-1.7	37.7*	4.1	-1.8	65.2*	-11.8
